UPR XBP1 act – activators of adaptive arm of unfolded protein response (XBP1) | activation, % at 20 µM | 330,000 tested, 0.33% active | AID 463104 | CHO-XBP1 luciferase reporter, IRE1-XBP1 UPR activation, luminescence; percent of tunicamycin response, DMSO as zero;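 active = versus positive control, 20 µM dose yields 30% or more activation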;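 note: 100% = tunicamycin at 10 µg/mL and 0% = DMSO only wells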
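Material – CHO cell line with stable XBP1 luciferase reporter · Buffer or medium – F12 plus 10% FBS · Compound – single point, 20 µM final compound, 1% DMSO · Schedule – 16-18 h cell attachment at 37 °C, then 6 h compound exposure · Signal – Steady-Glo luminescence read · Benchmarks – high control tunicamycin 10 µg/mL final, low control DMSO vehicle only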
Beta2AR agonist – agonists of human beta-2 adrenergic receptor inducing internalization; P07550; Am2.2-beta2AR cells, FAP receptor internalization, flow cytometry; response, % (concentration not given with the values); 340,000 tested, 0.43% active;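 active = response above a set limit, near 3 SD of response in nonfluorescent compounds, cut at about 42% in these data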
Target sequence (P07550 whole entry, looked up): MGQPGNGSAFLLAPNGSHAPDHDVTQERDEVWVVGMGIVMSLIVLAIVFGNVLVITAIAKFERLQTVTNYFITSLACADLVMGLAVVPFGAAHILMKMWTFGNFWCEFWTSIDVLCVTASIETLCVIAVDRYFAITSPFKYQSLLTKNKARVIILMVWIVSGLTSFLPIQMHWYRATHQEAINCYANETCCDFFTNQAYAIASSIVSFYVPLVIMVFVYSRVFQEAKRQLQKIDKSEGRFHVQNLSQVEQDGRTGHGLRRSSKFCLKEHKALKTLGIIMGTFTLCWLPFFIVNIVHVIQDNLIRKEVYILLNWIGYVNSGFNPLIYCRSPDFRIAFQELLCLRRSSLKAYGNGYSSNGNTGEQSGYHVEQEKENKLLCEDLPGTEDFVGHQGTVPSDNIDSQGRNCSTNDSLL
VLA-4 inh – inhibition in a human VLA-4 binding assay; P13612; VLA-4 expressing cells, ligand binding flow cytometry; inhibition, % (about 7 µM as worked out from the volumes in the protocol); 330,000 tested, 0.2% active; in the data active = inhibition above about 50%
UPR CHOP act – apoptotic UPR (CHOP) activation; CHO-CHOP luciferase reporter, luminescence; percent of tunicamycin response over DMSO baseline; activation, % at 10 µM; 330,000 tested, 0.34% active;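 active = at 10 µM dose, activation of 40% or more, normalized to positive control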;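 note: 100% = tunicamycin at 10 µg/mL and 0% = DMSO alone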
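Evaluation: % reporter activation, DMSO baseline versus tunicamycin full activation; System: CHO-CHOP luciferase reporter cell line; Input: 500 cells/well; Incubation: 6 h compound treatment, 37 °C; Measured by: Steady-Glo luciferase luminescence; Dosing: one dose, 10 µM in 0.5% DMSO; Buffer or medium: F12 medium, 10% FBS; Benchmarks: positive tunicamycin 10 µg/mL, negative DMSO alone.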
CHOP inhibitor – blocks CHOP induction under ER stress; CHO-K1 CHOP-promoter luciferase, tunicamycin-induced, 15-18 h; inhibition, % at 10 µM; 220,000 tested, 3.8% active; AID 2732;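 active = compounds that reduced the stress-induced luciferase reporter signal by more than about 70% of percent inhibition, limit read from the data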;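 note: 0% = tunicamycin plus vehicle and 100% = wells without tunicamycin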
CHOP confirm – confirmation of CHOP induction inhibitors; inhibition, % at 10 µM; shares compounds with CHOP inhibitor; CHO-CHOP promoter luciferase reporter, tunicamycin-induced, luminescence; 2,100 tested, 45% active; AID 504437;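 active = mean of three repeat readings of reporter signal inhibition above a set limit, cut at about 70% in these data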;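 note: 0% = tunicamycin plus vehicle and 100% = wells lacking tunicamycin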
* = called active by the depositor. The entries come from a sample that favours hits as a whole.

CCC1CCCCN1S(=O)(=O)c1ccc(C(=O)Nc2nnc(-c3ccccc3Cl)o2)cc1 (stereo not drawn) was read as UPR XBP1 act 1.3, Beta2AR agonist 20.4, VLA-4 inh -11.8, UPR CHOP act 3.9, CHOP inhibitor 107.0* and CHOP confirm 102.3*.
`CC1(C)NC(=O)N(CC(=O)OCC(=O)N2CCN(S(=O)(=O)c3ccccc3)CC2)C1=O` gave UPR XBP1 act -1.5, Beta2AR agonist 3.2 and UPR CHOP act 1.4.
Screening N#Cc1c(NCCN)nc(-c2ccco2)c2c1CCCC2 returned UPR XBP1 act -0.9, Beta2AR agonist 2.8, VLA-4 inh 1.2, UPR CHOP act 0.2, CHOP inhibitor 104.7* and CHOP confirm 29.6.
Screening COc1cc(/C=N/Nc2ccc(Cl)c(C(=O)O)c2)ccc1OC(=O)c1ccccc1F returned UPR XBP1 act -6.4, Beta2AR agonist 1.6, VLA-4 inh 6.2 and UPR CHOP act -1.7.
O=C(NCCc1ccc(Cl)cc1)Nc1cccc(Cl)c1 was read as UPR XBP1 act 1.4, Beta2AR agonist 11.1, VLA-4 inh 3.6, UPR CHOP act 3.1, CHOP inhibitor 99.5* and CHOP confirm 13.3.
Screening S=C(NCCc1ccc(Cl)cc1)Nc1ccc(Cl)cc1Cl returned UPR XBP1 act -2.2, Beta2AR agonist 11.8, VLA-4 inh 5.8, UPR CHOP act -0.4, CHOP inhibitor 104.8* and CHOP confirm 94.8*.
For C=C(C(=O)c1ccccc1)C(C)C(=C)C(=O)c1ccccc1 the results were Beta2AR agonist 9.7, VLA-4 inh -70.2, CHOP inhibitor 99.5* and CHOP confirm 109.7*.
Screening Cc1occc1C(=O)N1CCN(c2ccccc2)CC1 returned UPR XBP1 act 0.0, Beta2AR agonist 1.0, VLA-4 inh 17.3, UPR CHOP act 4.7 and CHOP inhibitor 7.7.
`CCN1/C(=C/C(C)=C/c2sc3ccccc3[n+]2CC)Sc2ccccc21` gave UPR XBP1 act -11.4, Beta2AR agonist -357.2, UPR CHOP act -8.7, CHOP inhibitor 110.4* and CHOP confirm 141.2*.
`O=C(N/N=C/c1ccccc1OC(=O)c1ccc2c(c1)OCO2)c1cccc(F)c1` gave UPR XBP1 act -1.2, Beta2AR agonist -3.6, VLA-4 inh 4.6, UPR CHOP act 0.0 and CHOP inhibitor 0.1.
Screening COc1ccc(-c2n[nH]c(C)c2-c2cscn2)c(O)c1 returned UPR XBP1 act -2.3, Beta2AR agonist -3.2, VLA-4 inh 1.3, UPR CHOP act -0.5 and CHOP inhibitor 4.2.
For Cc1ccc2nc(NC(=O)c3ccc4ncsc4c3)sc2c1 the results were UPR XBP1 act 0.1, Beta2AR agonist 2.1, VLA-4 inh 7.2, UPR CHOP act 3.0, CHOP inhibitor 102.7* and CHOP confirm -13.2.
`Cn1c(=O)c2c(nc(N3CCN(c4ccc([N+](=O)[O-])cc4)CC3)n2C)n(C)c1=O` gave UPR XBP1 act -1.3, Beta2AR agonist 13.5, VLA-4 inh 15.8, UPR CHOP act -1.1 and CHOP inhibitor -8.1.
For CC(=O)Nc1ccccc1/C=C/c1ccc2c(C)cc(C)c(O)c2n1 the results were UPR XBP1 act 5.8, Beta2AR agonist 0.4, VLA-4 inh 38.6, UPR CHOP act 0.9, CHOP inhibitor 96.7* and CHOP confirm 23.7.
Screening COc1ccccc1/C=C\C=N\n1c(C2CCCCC2)n[nH]c1=S returned UPR XBP1 act 1.8, Beta2AR agonist 7.0, VLA-4 inh 4.9, UPR CHOP act -0.4, CHOP inhibitor 108.0* and CHOP confirm 2.6.
Nc1nc(C(F)(F)F)cc(=O)[nH]1 was read as UPR XBP1 act -1.5, Beta2AR agonist -7.0, VLA-4 inh 0.8, UPR CHOP act 1.2 and CHOP inhibitor 0.8.
For COc1ccc(-c2cn3cc(Cl)ccc3n2)cc1OC the results were UPR XBP1 act 5.5, Beta2AR agonist -7.4, VLA-4 inh 13.0 and UPR CHOP act 5.5.
For C=CCSc1nc2ccccc2n1C(=O)/C=C/c1cc(OC)c(OC)c(OC)c1 the results were UPR XBP1 act -3.9, Beta2AR agonist 85.8*, VLA-4 inh 15.1, UPR CHOP act -1.1, CHOP inhibitor 111.0* and CHOP confirm 109.1*.
For CCOc1cc(/C=N/NC(=O)COc2cccc(C)c2)ccc1OC(=O)c1cccs1 the results were UPR XBP1 act 7.9, Beta2AR agonist 18.4, VLA-4 inh -6.5, UPR CHOP act 3.8, CHOP inhibitor 106.2* and CHOP confirm 94.2*.
Screening Cc1nc2ccccn2c1C(=O)N=Nc1c(O)n(CCC(C)C)c2ccccc12 returned UPR XBP1 act 5.8, Beta2AR agonist 45.4*, VLA-4 inh -5.9, UPR CHOP act 1.7, CHOP inhibitor 101.5* and CHOP confirm 105.0*.
For CC(=O)OCCCNc1cc(Sc2ccc(Cl)cc2)c2nonc2c1[N+](=O)[O-] the results were Beta2AR agonist 49.5*, VLA-4 inh 19.5, CHOP inhibitor 109.5* and CHOP confirm 113.9*.
O=C(NCc1ccco1)c1ccc(N2CCOCC2)c([N+](=O)[O-])c1 was read as UPR XBP1 act -0.6, Beta2AR agonist -6.2, VLA-4 inh 0.9, UPR CHOP act -1.2 and CHOP inhibitor -13.0.
For COc1ccc(NC(=O)CSc2n[nH]c(-c3ccccc3)n2)cc1S(N)(=O)=O the results were UPR XBP1 act -2.9, Beta2AR agonist 0.1, VLA-4 inh 13.7 and UPR CHOP act 0.0.
Screening CCSc1nc2ccccc2n1CC(=O)OC returned UPR XBP1 act -1.5, Beta2AR agonist 7.8, VLA-4 inh 4.8, UPR CHOP act 1.3 and CHOP inhibitor 7.7.
Screening CC(C)c1ccc(O)c(NC(=S)NC(=O)CCc2ccccc2)c1 returned UPR XBP1 act -1.0, Beta2AR agonist 16.3, VLA-4 inh -6.8, UPR CHOP act -0.1, CHOP inhibitor 106.3* and CHOP confirm 110.1*.
For O=C(CN(C(=O)CNC(=O)c1ccco1)c1ccccc1F)NC1CCCCC1 the results were UPR XBP1 act -3.6, Beta2AR agonist -11.7, VLA-4 inh 1.4 and UPR CHOP act 0.5.
`Cc1ccc(NC(=O)c2ncn(CCCNCCCN(C)C)n2)cc1C` gave Beta2AR agonist -3.1.
Screening Cc1cc(Nc2ccc(Cl)cc2)nc(NCc2ccccc2)n1 returned UPR XBP1 act 13.0, Beta2AR agonist 37.4, VLA-4 inh 8.9, UPR CHOP act 4.3, CHOP inhibitor 106.7* and CHOP confirm 81.4*.
`CCn1cc(CN(C)C(=O)/C=C/c2ccc([N+](=O)[O-])cc2)c(C)n1` gave UPR XBP1 act -0.9, Beta2AR agonist 2.3, VLA-4 inh 8.0, UPR CHOP act 0.4, CHOP inhibitor 96.3* and CHOP confirm 0.3.
Screening CCOc1ccc(/C=C/C2=Cc3c(sc(NC(=O)CSc4n[nH]c(N)n4)c3C#N)C(C)(C)C2)cc1 returned UPR XBP1 act 1.9, Beta2AR agonist -4.1, VLA-4 inh -296.7, UPR CHOP act 22.6, CHOP inhibitor 108.7* and CHOP confirm 115.6*.

Screening results as filed in PubChem BioAssay.
